According to ChEMBL document CHEMBL1142299, “Coumarin as attractive casein kinase 2 (CK2) inhibitor scaffold: an integrate approach to elucidate the putative binding motif and explain structure-activity relationships” (J Med Chem, 2008):
pIC50, pKi: −log10 of the molar value.

Assay: Inhibition of CK2 in rat liver
In short: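 Native CK2 purified from rat liver. Started with kinase, stopped at 10 min with orthophosphoric acid. Read by phosphocellulose filter binding and counting. Three independent experiments, values averaged.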
In the case of `COc1c(O)c(-c2ccnnc2)cc2ccc(=O)oc12`, the pIC50 was less than 4.00. Molecule `Cc1c(Br)c(=O)oc2c(Br)c(O)c(O)cc12` has a pIC50 of 5.70. Molecule `Cc1c(Br)c(=O)oc2c(O)c(O)ccc12` has a pIC50 of 4.98. Work on `O=c1ccc2ccc(O)cc2o1` [UMBELLIFERONE] yielded a pIC50 of less than 4.00. Work on `O=c1ccc2c(O)cc(O)cc2o1` yielded a pIC50 of 4.46. Molecule `Cc1cc(=O)oc2cc(O)ccc12` [HYMECROMONE] has a pIC50 of less than 4.00. `CCOC(=O)c1cc2c(Br)cccc2oc1=O` showed a pIC50 of 3.93. Molecule `O=c1c2c(O)cccc2oc2c([N+](=O)[O-])ccc(O)c12` has a pIC50 of 6.40. `O=c1cc(CCl)c2ccc(O)cc2o1` gave a pIC50 of less than 4.40. In the case of `O=C(O)/C=C/c1cc(Br)c(Br)c(Br)c1Br`, the pIC50 was 6.96. `Cc1cc(=O)oc2c(C=O)c(O)ccc12` gave a pIC50 of less than 4.40. Molecule `COc1cc(O)cc2oc(=O)c(C)cc12` has a pIC50 of less than 4.40. In the case of `Cc1c(Br)c(=O)oc2c(C=O)c(O)ccc12`, the pIC50 was 5.48. Work on `Cc1cc(=O)oc2c(C)c(O)c([N+](=O)[O-])cc12` yielded a pIC50 of 4.52. `Cc1cc(=O)oc2cc3c([N+](=O)[O-])c(O)ccc3cc12` gave a pIC50 of 6.52. With `Cc1cc(=O)oc2cc(O)cc(O)c12` [5,7-DIHYDROXY-4-METHYLCOUMARIN] the pIC50 was 4.46. Molecule `O=c1oc2c(O)c(O)cc3c(=O)oc4c(O)c(O)cc1c4c23` [ELLAGIC ACID] has a pIC50 of 7.40. Molecule `Cc1c(Br)c(=O)oc2c(Br)c(O)ccc12` has a pIC50 of 7.00 and a pKi of 7.22. `Cc1c(Br)c(=O)oc2c(Br)c(N)ccc12` gave a pIC50 of less than 4.40.
